Experimental data published in ChEMBL document CHEMBL5329156, “Discovery and development of novel substituted monohydrazides as potent antifungal agents” (RSC Med Chem, 2023).
Values after ≈ are worked out from the molar mass of the structure shown. Active and inactive are the calls of the source. The rule behind the calls is not given here.

Experiments:
Candida albicans [1] = experiment: Antifungal activity against Candida albicans ATCC 10231 assessed as fungal growth inhibition by double dilution method; format: functional
Method in brief: (§1)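 Broth microdilution after CLSI M27-A3/M38-A2 with minor changes. Single colony grown overnight in YPD at 35 °C, 200 rpm. Compound final range 0.06-31.3 µg/mL; incubated 48 h at 35 °C.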

Candida albicans [2] = experiment: Antifungal activity against Candida albicans ATCC 64124 assessed as fungal growth inhibition by double dilution method; format: functional
Method in brief: (§2)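 Broth microdilution after CLSI M27-A3/M38-A2 with minor modifications. A single colony was grown overnight in YPD at 35 °C with shaking at 200 rpm. Cells were mixed 1:1 with compound (final 0.06-31.3 µg/mL, from DMSO stocks) and incubated 48 h at 35 °C.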

Candida albicans [3] = experiment: Antifungal activity against itraconazole/fluconazole susceptible Candida albicans ATCC MYA-2876 assessed as fungal growth inhibition by double dilution method; format: functional; method in brief: as §2
Candida albicans [4] = experiment: Antifungal activity against itraconazole/fluconazole resistant Candida albicans ATCC 90819 assessed as fungal growth inhibition by double dilution method; format: functional; method in brief: as §2
Candida albicans [5] = experiment: Antifungal activity against itraconazole/fluconazole susceptible Candida albicans ATCC MYA-2310 assessed as fungal growth inhibition by double dilution method; format: functional; method in brief: as §2
Candida albicans [6] = experiment: Antifungal activity against itraconazole/fluconazole resistant Candida albicans ATCC MYA-1237 assessed as fungal growth inhibition by double dilution method; format: functional; method in brief: as §2
Candida albicans [7] = experiment: Antifungal activity against itraconazole/fluconazole resistant Candida albicans ATCC MYA-1003 assessed as fungal growth inhibition by double dilution method; format: functional; method in brief: as §2
Nakaseomyces glabratus [8] = experiment: Antifungal activity against Candida glabrata ATCC 2001 assessed as fungal growth inhibition by double dilution method; format: functional; method in brief: as §1
Pichia kudriavzevii [9] = experiment: Antifungal activity against Pichia kudriavzevii ATCC 6258 assessed as fungal growth inhibition by double dilution method; format: functional; method in brief: as §1
Nakaseomyces glabratus [10] = experiment: Antifungal activity against Candida glabrata ATCC 22019 assessed as fungal growth inhibition by double dilution method; format: functional; method in brief: as §1
[Candida] auris [11] = Antifungal activity against Candida auris AR Bank # 0384 assessed as fungal growth inhibition by double dilution method; format: functional; settings: Candidozyma auris; method in brief: as §1
[Candida] auris [12] = Antifungal activity against Candida auris AR Bank # 0390 assessed as fungal growth inhibition by double dilution method; format: functional; settings: Candidozyma auris; method in brief: as §1
Cryptococcus neoformans = experiment: Antifungal activity against Cryptococcus neoformans ATCC MYA-895 assessed as fungal growth inhibition by double dilution method; format: functional; method in brief: as §1
Aspergillus terreus = experiment: Antifungal activity against Aspergillus terreus ATCC MYA-3633 assessed as fungal growth inhibition by double dilution method; format: functional
Aspergillus fumigatus [13] = experiment: Antifungal activity against Aspergillus fumigatus NRRL 163 assessed as fungal growth inhibition by double dilution method; format: functional
Aspergillus flavus = experiment: Antifungal activity against Aspergillus flavus ATCC MYA-3631 assessed as fungal growth inhibition by double dilution method; format: functional
Aspergillus nidulans = experiment: Antifungal activity against Aspergillus nidulans ATCC 38163 assessed as fungal growth inhibition by double dilution method; format: functional
Aspergillus fumigatus [14] = experiment: Antifungal activity against Aspergillus fumigatus NRRL 5109 assessed as fungal growth inhibition by double dilution method; format: functional
Aspergillus fumigatus [15] = experiment: Antifungal activity against Aspergillus fumigatus NRRL 6113 assessed as fungal growth inhibition by double dilution method; format: functional
[Candida] auris [16] = Antifungal activity against Candida auris AR Bank # 381 assessed as fungal growth inhibition by double dilution method; format: functional; settings: Candidozyma auris; method in brief: as §1
[Candida] auris [17] = Antifungal activity against Candida auris AR Bank # 382 assessed as fungal growth inhibition by double dilution method; format: functional; settings: Candidozyma auris; method in brief: as §1
[Candida] auris [18] = Antifungal activity against Candida auris AR Bank # 383 assessed as fungal growth inhibition by double dilution method; format: functional; settings: Candidozyma auris; method in brief: as §1
[Candida] auris [19] = Antifungal activity against Candida auris AR Bank # 384 assessed as fungal growth inhibition by double dilution method; format: functional; settings: Candidozyma auris; method in brief: as §1
[Candida] auris [20] = Antifungal activity against Candida auris AR Bank # 385 assessed as fungal growth inhibition by double dilution method; format: functional; settings: Candidozyma auris; method in brief: as §1
[Candida] auris [21] = Antifungal activity against Candida auris AR Bank # 386 assessed as fungal growth inhibition by double dilution method; format: functional; settings: Candidozyma auris; method in brief: as §1
[Candida] auris [22] = Antifungal activity against Candida auris AR Bank # 387 assessed as fungal growth inhibition by double dilution method; format: functional; settings: Candidozyma auris; method in brief: as §1
[Candida] auris [23] = Antifungal activity against Candida auris AR Bank # 388 assessed as fungal growth inhibition by double dilution method; format: functional; settings: Candidozyma auris; method in brief: as §1
[Candida] auris [24] = Antifungal activity against Candida auris AR Bank # 389 assessed as fungal growth inhibition by double dilution method; format: functional; settings: Candidozyma auris; method in brief: as §1
[Candida] auris [25] = Antifungal activity against Candida auris AR Bank # 390 assessed as fungal growth inhibition by double dilution method; format: functional; settings: Candidozyma auris; method in brief: as §1
Candida duobushaemulonii [26] = experiment: Antifungal activity against Candida duobushaemulonii AR Bank # 391 assessed as fungal growth inhibition by double dilution method; format: functional; settings: Candidozyma duobushaemuli; method in brief: as §1
Candida duobushaemulonii [27] = experiment: Antifungal activity against Candida duobushaemulonii AR Bank # 392 assessed as fungal growth inhibition by double dilution method; format: functional; settings: Candidozyma duobushaemuli; method in brief: as §1
[Candida] haemuloni [28] = Antifungal activity against Candida haemulonii AR Bank # 393 assessed as fungal growth inhibition by double dilution method; format: functional; settings: Candidozyma haemuli; method in brief: as §1
Candida duobushaemulonii [29] = experiment: Antifungal activity against Candida duobushaemulonii AR Bank # 394 assessed as fungal growth inhibition by double dilution method; format: functional; settings: Candidozyma duobushaemuli; method in brief: as §1
[Candida] haemuloni [30] = Antifungal activity against Candida haemulonii AR Bank # 395 assessed as fungal growth inhibition by double dilution method; format: functional; settings: Candidozyma haemuli; method in brief: as §1
Kodamaea ohmeri = experiment: Antifungal activity against Kodamaea ohmeri AR Bank # 396 assessed as fungal growth inhibition by double dilution method; format: functional; method in brief: as §1
Pichia kudriavzevii [31] = experiment: Antifungal activity against Pichia kudriavzevii AR Bank # 397 assessed as fungal growth inhibition by double dilution method; format: functional; method in brief: as §1
Clavispora lusitaniae = experiment: Antifungal activity against Clavispora lusitaniae AR Bank # 398 assessed as fungal growth inhibition by double dilution method; format: functional; method in brief: as §1
Saccharomyces cerevisiae [32] = experiment: Antifungal activity against Saccharomyces cerevisiae AR Bank # 399 assessed as fungal growth inhibition by double dilution method; format: functional; method in brief: as §1
Saccharomyces cerevisiae [33] = experiment: Antifungal activity against Saccharomyces cerevisiae AR Bank # 400 assessed as fungal growth inhibition by double dilution method; format: functional; method in brief: as §1
J774.A1 = experiment: Cytotoxicity against J774A.1 cells assessed as reduction in cell viability at 31.3 microg/ml; format: toxicity, cell-based; settings: mouse, dose 31.3 µg/ml
Method in brief: (§3)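 Cells in DMEM with 10% FBS and 1% Pen/Strep, seeded at 10,000 cells/well and held overnight at 37 °C, 5% CO2. Compounds added at final 31.3-0.12 µg/mL (0.05% DMSO vehicle) for 24 h. Resazurin then added for 6 h; fluorescence read at ex 560/em 590. Triton X-100 1% as positive control; values normalized to vehicle. Run in quadruplicate.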

HEK293 = experiment: Cytotoxicity against human HEK-293 cells assessed as reduction in cell viability at 31.3 microg/ml; format: toxicity, cell-based; settings: dose 31.3 µg/ml; method in brief: as §3
HepG2 = experiment: Cytotoxicity against human HepG2 cells assessed as reduction in cell viability upto 31.3 microg/ml; format: toxicity, cell-based; settings: dose < 31.3 µg/ml; method in brief: as §3
Candida albicans [34] = experiment: Antibiofilm activity against Candida albicans ATCC 10231 assessed as reduction in biofilm production at 1.96 to 3.9 microg/ml by biofilm formation assay; format: functional, organism-based; settings: dose 1.96-3.9 µg/ml

With O=C(NNc1cccc(F)c1)c1ccccn1 the MIC (Candida albicans [1]) was ≤ 0.06 µg/mL, the MIC (Candida albicans [2]) was 0.98 µg/mL (≈ 4.24 µM) and the MIC (Candida albicans [3]) was 0.98 µg/mL (≈ 4.24 µM). It also gave an MIC (Candida albicans [4]) of 0.49 µg/mL (≈ 2.12 µM), an MIC (Candida albicans [5]) of 1.95 µg/mL (≈ 8.43 µM) and an MIC (Candida albicans [6]) of 0.98 µg/mL (≈ 4.24 µM). The MIC (Candida albicans [7]) was 0.98 µg/mL (≈ 4.24 µM), the MIC (Nakaseomyces glabratus [8]) was 1.95 µg/mL (≈ 8.43 µM) and the MIC (Pichia kudriavzevii [9]) was 0.24 µg/mL (≈ 1.04 µM). It also gave an MIC (Nakaseomyces glabratus [10]) of 1.95 µg/mL (≈ 8.43 µM), an MIC ([Candida] auris [11]) of 1.95 µg/mL (≈ 8.43 µM) and an MIC ([Candida] auris [12]) of 0.24 µg/mL (≈ 1.04 µM). For the same molecule, the MIC (Cryptococcus neoformans) was 0.12 µg/mL (≈ 0.519 µM), the MIC (Aspergillus terreus) was 1.95 µg/mL (≈ 8.43 µM) and the MIC (Aspergillus fumigatus [13]) was > 31.3 µg/mL. For the same molecule, the MIC (Aspergillus flavus) was 7.8 µg/mL (≈ 33.7 µM), the MIC (Aspergillus nidulans) was 0.49 µg/mL (≈ 2.12 µM) and the MIC (Aspergillus fumigatus [14]) was > 31.3 µg/mL. For the same molecule, the MIC (Aspergillus fumigatus [15]) was > 31.3 µg/mL, the MIC ([Candida] auris [16]) was 0.49 µg/mL (≈ 2.12 µM) and the MIC ([Candida] auris [17]) was 0.98 µg/mL (≈ 4.24 µM). For the same molecule, the MIC ([Candida] auris [18]) was 1.95 µg/mL (≈ 8.43 µM), the MIC ([Candida] auris [19]) was 1.95 µg/mL (≈ 8.43 µM) and the MIC ([Candida] auris [20]) was 0.98 µg/mL (≈ 4.24 µM). For the same molecule, the MIC ([Candida] auris [21]) was 0.49 µg/mL (≈ 2.12 µM), the MIC ([Candida] auris [22]) was 0.49 µg/mL (≈ 2.12 µM) and the MIC ([Candida] auris [23]) was 0.49 µg/mL (≈ 2.12 µM). The MIC ([Candida] auris [24]) was 0.12 µg/mL (≈ 0.519 µM), the MIC ([Candida] auris [25]) was 0.24 µg/mL (≈ 1.04 µM) and the MIC (Candida duobushaemulonii [26]) was 0.49 µg/mL (≈ 2.12 µM). It also gave an MIC (Candida duobushaemulonii [27]) of 0.24 µg/mL (≈ 1.04 µM), an MIC ([Candida] haemuloni [28]) of 0.12 µg/mL (≈ 0.519 µM) and an MIC (Candida duobushaemulonii [29]) of 0.49 µg/mL (≈ 2.12 µM). For the same molecule, the MIC ([Candida] haemuloni [30]) was ≤ 0.06 µg/mL, the MIC (Kodamaea ohmeri) was 0.24 µg/mL (≈ 1.04 µM) and the MIC (Pichia kudriavzevii [31]) was 0.24 µg/mL (≈ 1.04 µM). For the same molecule, the MIC (Clavispora lusitaniae) was 0.98 µg/mL (≈ 4.24 µM), the MIC (Saccharomyces cerevisiae [32]) was 1.95 µg/mL (≈ 8.43 µM) and the MIC (Saccharomyces cerevisiae [33]) was 1.95 µg/mL (≈ 8.43 µM). The Activity (J774.A1) was “Non-Toxic”, the Activity (HEK293) was “Non-Toxic” and the Activity (HepG2) was “Non-Toxic”. The Activity (Candida albicans [34]) was “Active”.
